These results are taken from ChEMBL document CHEMBL1142195, “A novel nonnucleoside analogue that inhibits human immunodeficiency virus type 1 isolates resistant to current nonnucleoside reverse transcriptase inhibitors” (Antimicrob Agents Chemother, 2007).

Molecules are shown by their SMILES. The source made the active and inactive calls. No cut-off for these calls is given here.

The EC50 is the concentration that produces a half-maximal response. A word on the Tmax: it is the time at which the peak concentration occurs. A word on the half-life: it is how long it takes for the measured level to halve. Low values mean rapid decline, high ones slow decline.

For data set [1], the system named is Human immunodeficiency virus 1. Nature of the data set: Antiviral activity against HIV1 NL4-3 with Y188L mutation in Hela-JC53 cells in the presence of 30% human serum after 48 hrs. The class given is functional, organism-based. The settings on record: Human immunodeficiency virus 1, NL4-3, Hela-JC53, 48 h. The procedure, abridged: (§1)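 VSV-G-pseudotyped Y188L NL4-3.Luci.R−E− virus (MOI 0.03) infecting HeLa-JC53 cells (1.5 × 10^4) in phenol red-free DMEM with 2% FBS. Serially diluted compound was added, then heat-inactivated human serum at final 0, 5, 10, 20, 30, 40 or 50%. Cultures ran 48 h at 37°C in 5% CO2, read by Bright-Glo luciferase chemiluminescence. EC50 was taken by nonlinear regression.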

Data set [2] deals with Human immunodeficiency virus 1. Nature of the data set: Antiviral activity against HIV1 isolate with RT A98G mutation. The class given is functional, organism-based. The procedure, abridged:
(§2)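 VSV-G-pseudotyped pNL4-3.Luc.R−E− molecular clones carrying the RT mutations, single-round infection of HeLa-JC53 cells (15,000/well) at MOI 0.03. Compounds serially diluted 1:4 in DMSO then in phenol red-free DMEM with 2% FBS, final DMSO 0.2%. Incubated 48 h at 37°C, 5% CO2. Luciferase read-out by chemiluminescence gives the EC50. Fold change is relative to wt virus, mean of two tests.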

A short description of data set [3]: Tmax in dog at 20 mg/kg, po. The class given is ADME, organism-based, Canis lupus familiaris. Also noted: dose 20 mg/kg, route oral. The settings on record: in vivo.
The subject of data set [4] is Human immunodeficiency virus 1. Nature of the data set: Antiviral activity against HIV1 isolate with RT K103N-K101Q mutation. The class given is functional, organism-based. The procedure, abridged: as §2
Data set [5] relates to Human immunodeficiency virus 1. Nature of the data set: Antiviral activity against HIV1 NL4-3 in Hela-JC53 cells in the presence of 10% human serum after 48 hrs. The class given is functional, organism-based. The settings on record: Human immunodeficiency virus 1, NL4-3, Hela-JC53, 48 h. The procedure, abridged: (§3)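 HeLa-JC53 cells (1.5 × 10^4) infected with VSV-G-pseudotyped NL4-3.Luci.R−E− reporter virus at MOI 0.03, with 1:4 serial compound dilutions. Heat-inactivated human serum added to final 0–50% on a basal 2% FBS medium. Incubated 48 h at 37°C in 5% CO2. Luciferase read-out; EC50 by nonlinear regression.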

Data set [6] deals with Human immunodeficiency virus 1. Nature of the data set: Antiviral activity against HIV1 NL4-3 with Y188L mutation in Hela-JC53 cells in the presence of 20% human serum after 48 hrs. The class given is functional, organism-based. The settings on record: Human immunodeficiency virus 1, NL4-3, Hela-JC53, 48 h. The procedure, abridged:
as §1

In data set [7] the test system is Human immunodeficiency virus 1. Nature of the data set: Antiviral activity against HIV1 isolate with RT V106I, D123G, Y181C, F227L mutation in Hela-JC-53 cells. The class given is functional.
Data set [8] concerns Human immunodeficiency virus 2. Nature of the data set: Inhibition of HIV2(NIH-Z) isolate. It counts as functional, organism-based. Summed up:
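HeLa-JC53-LTR-Luci cells (HIV-1 LTR-driven luciferase) infected with HIV-2 at MOI 0.03, with 1:4 serial compound dilutions (final DMSO 0.2%, 2% FBS medium). Incubated 48 h at 37°C in 5% CO2. Luciferase chemiluminescence read-out.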

The test system of data set [9] is Human immunodeficiency virus 1. The data set can be described thus: Antiviral activity against HIV1 isolate with RT K103N-L100I mutation. It counts as functional, organism-based. Summed up: as §2
Data set [10] concerns Human immunodeficiency virus 1. The data set can be described thus: Antiviral activity against HIV1 isolate with RT K103N-Y181C mutation. It counts as functional, organism-based. The procedure, abridged: as §2
A short description of data set [11]: Half life in dog at 20 mg/kg, po. The settings on record: in vivo. The class given is ADME, organism-based, Canis lupus familiaris. Also noted: dose 20 mg/kg, route oral.
The subject of data set [12] is Human immunodeficiency virus 1. The data set can be described thus: Antiviral activity against HIV1 isolate V106I-Y188L mutant. The class given is functional, organism-based.
Data set [13] deals with Human immunodeficiency virus 1. Nature of the data set: Antiviral activity against HIV1 isolate with RT K103N-G190A mutation. It counts as functional, organism-based. The procedure, abridged:
as §2

Data set [14] has as its target T1, DNA polymerase alpha catalytic subunit (Homo sapiens) (UniProt P09884).
T1 sequence (whole entry): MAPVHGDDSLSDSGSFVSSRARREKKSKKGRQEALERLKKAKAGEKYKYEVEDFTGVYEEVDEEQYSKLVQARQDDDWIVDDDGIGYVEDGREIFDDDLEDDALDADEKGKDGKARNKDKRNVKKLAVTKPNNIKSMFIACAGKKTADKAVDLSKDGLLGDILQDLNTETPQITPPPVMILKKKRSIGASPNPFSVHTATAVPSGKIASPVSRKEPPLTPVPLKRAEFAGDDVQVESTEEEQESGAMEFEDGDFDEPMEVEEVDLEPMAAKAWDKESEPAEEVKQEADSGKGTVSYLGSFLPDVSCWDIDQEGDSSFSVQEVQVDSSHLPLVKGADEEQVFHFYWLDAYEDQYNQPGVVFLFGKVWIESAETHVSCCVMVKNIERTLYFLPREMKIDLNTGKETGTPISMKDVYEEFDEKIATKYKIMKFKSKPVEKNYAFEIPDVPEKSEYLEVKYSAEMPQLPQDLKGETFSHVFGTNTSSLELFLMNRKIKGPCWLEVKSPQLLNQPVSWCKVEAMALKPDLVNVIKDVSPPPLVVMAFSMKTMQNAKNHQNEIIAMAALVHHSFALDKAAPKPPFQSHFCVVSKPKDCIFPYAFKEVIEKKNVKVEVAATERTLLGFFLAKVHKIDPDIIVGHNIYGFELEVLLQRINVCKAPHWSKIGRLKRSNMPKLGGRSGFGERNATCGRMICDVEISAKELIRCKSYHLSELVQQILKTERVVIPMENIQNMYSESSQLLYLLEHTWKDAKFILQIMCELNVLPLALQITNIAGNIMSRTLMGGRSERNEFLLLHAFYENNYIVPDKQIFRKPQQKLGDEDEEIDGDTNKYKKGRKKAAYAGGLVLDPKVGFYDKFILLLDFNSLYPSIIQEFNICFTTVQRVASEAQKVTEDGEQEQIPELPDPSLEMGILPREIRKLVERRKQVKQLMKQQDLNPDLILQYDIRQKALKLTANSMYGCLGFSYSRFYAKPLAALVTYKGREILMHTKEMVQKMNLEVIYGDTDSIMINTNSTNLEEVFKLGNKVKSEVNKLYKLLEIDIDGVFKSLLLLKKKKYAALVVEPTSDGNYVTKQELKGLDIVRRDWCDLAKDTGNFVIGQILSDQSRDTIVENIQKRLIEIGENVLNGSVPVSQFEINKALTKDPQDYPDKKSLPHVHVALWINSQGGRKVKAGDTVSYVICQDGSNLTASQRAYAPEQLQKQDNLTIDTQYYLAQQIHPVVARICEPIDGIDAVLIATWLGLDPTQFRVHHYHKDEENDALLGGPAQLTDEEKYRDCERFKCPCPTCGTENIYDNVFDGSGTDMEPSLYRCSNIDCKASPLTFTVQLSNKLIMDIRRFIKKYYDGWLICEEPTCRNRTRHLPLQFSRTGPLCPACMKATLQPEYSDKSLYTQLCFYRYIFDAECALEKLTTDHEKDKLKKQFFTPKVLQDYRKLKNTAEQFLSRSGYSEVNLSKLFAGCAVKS
The data set can be described thus: Inhibition of human DNA polymerase alpha upto 45 uM.

Data set [15] relates to Human immunodeficiency virus 1. Nature of the data set: Antiviral activity against wild type HIV1 NL4-3 in Hela-JC53 cells in the presence of 20% human serum after 48 hrs. It counts as functional, organism-based. The settings on record: Human immunodeficiency virus 1, NL4-3, Hela-JC53, 48 h. Summed up:
as §3

Data set [16] concerns Human immunodeficiency virus 1. Nature of the data set: Antiviral activity against HIV1 isolate with RT V106I mutation in Hela-JC-53 cells. The class given is functional.
Data set [17] relates to Human immunodeficiency virus 1. Nature of the data set: Antiviral activity against HIV1 isolate with RT V106I, Y181C, F227L mutation in Hela-JC-53 cells. It counts as functional.
Data set [18] relates to Human immunodeficiency virus 1. The data set can be described thus: Antiviral activity against HIV1 NL4-3 with Y188L mutation in Hela-JC53 cells in the presence of 40% human serum after 48 hrs. The class given is functional, organism-based. The settings on record: Human immunodeficiency virus 1, NL4-3, Hela-JC53, 48 h. Summed up:
as §1

The test system of data set [19] is Human immunodeficiency virus 1. Nature of the data set: Antiviral activity against HIV1 isolate with RT K101E mutant. It counts as functional, organism-based. Summed up:
as §2

The subject of data set [20] is Human immunodeficiency virus 1. The data set can be described thus: Antiviral activity against HIV1 isolate with RT 103N, 190A mutation relative to wild type. The class given is functional.

With `NS(=O)(=O)c1ccc(NC(=O)CSc2nnc(Br)n2-c2ccc(C3CC3)c3ccccc23)c(Cl)c1`, the 50% effective concentration (EC50) was 45.9 nM in [1]; 0.3 nM in [2]; 0.15 nM in data set [4]; 3.9 nM in data set [5]; 43.3 nM in [6]; 0.05 nM in [9]. Further, the EC50 in [10] worked out at 0.23 nM; in data set [12] it was 2.27 nM; in data set [13], 0.32 nM; in [15], 7.1 nM; in data set [18] it was 54 nM; in data set [19], 0.26 nM. In [3], the Tmax worked out at 5.3 h. Moreover, the Fold change came out at 9.1 in data set [7], 1 in data set [16] and 18.7 in [17]. Also, the result in data set [8] and in data set [14] was inactive. This compound also gave a half-life in [11] of 3.36 h.
`Cc1ccnc2c1NC(=O)c1cccnc1N2C1CC1` [NEVIRAPINE]: the Fold change in [20] was greater than 100.
